One assay is filed under the species Homo sapiens. As to the kind of experiment: Agonist activity at HSP70 in human HEK293H cells transfected with HTT17Q assessed as reduction in HTT protein aggregation at 10 uM measured after 6 hrs by DAPI staining based confocal microscopy. In kind it is cell-based. Put shortly:
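HEK293H cells transfected with 4 μg HTT17Q-mCherry construct; 24 h post-transfection treated with 10 μM compound or DMSO vehicle control for 6 h. Cells stained with DAPI and imaged by confocal microscopy. Aggregates (puncta) counted per cell with a bright-spot detection tool. Significance assessed against DMSO control.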

The target in assay [1] is Histone deacetylase 3 (Homo sapiens) (UniProt O15379). Kind of assay: Inhibition of HDAC3 in human HeLa nuclear extract at 0.1 to 1 uM using HDAC substrate incubated for 30 mins by microplate reader assay. The format is cell-free.
Assay [2] concerns the target Histone deacetylase 2 (Homo sapiens) (UniProt Q92769). As to the kind of experiment: Inhibition of HDAC2 in human HeLa nuclear extract at 0.1 to 1 uM using HDAC substrate incubated for 30 mins by microplate reader assay. The format is cell-free.
Assay [3] has as its target T1, Protein deacetylase HDAC6 (Homo sapiens) (UniProt Q9UBN7).
T1 sequence (whole entry): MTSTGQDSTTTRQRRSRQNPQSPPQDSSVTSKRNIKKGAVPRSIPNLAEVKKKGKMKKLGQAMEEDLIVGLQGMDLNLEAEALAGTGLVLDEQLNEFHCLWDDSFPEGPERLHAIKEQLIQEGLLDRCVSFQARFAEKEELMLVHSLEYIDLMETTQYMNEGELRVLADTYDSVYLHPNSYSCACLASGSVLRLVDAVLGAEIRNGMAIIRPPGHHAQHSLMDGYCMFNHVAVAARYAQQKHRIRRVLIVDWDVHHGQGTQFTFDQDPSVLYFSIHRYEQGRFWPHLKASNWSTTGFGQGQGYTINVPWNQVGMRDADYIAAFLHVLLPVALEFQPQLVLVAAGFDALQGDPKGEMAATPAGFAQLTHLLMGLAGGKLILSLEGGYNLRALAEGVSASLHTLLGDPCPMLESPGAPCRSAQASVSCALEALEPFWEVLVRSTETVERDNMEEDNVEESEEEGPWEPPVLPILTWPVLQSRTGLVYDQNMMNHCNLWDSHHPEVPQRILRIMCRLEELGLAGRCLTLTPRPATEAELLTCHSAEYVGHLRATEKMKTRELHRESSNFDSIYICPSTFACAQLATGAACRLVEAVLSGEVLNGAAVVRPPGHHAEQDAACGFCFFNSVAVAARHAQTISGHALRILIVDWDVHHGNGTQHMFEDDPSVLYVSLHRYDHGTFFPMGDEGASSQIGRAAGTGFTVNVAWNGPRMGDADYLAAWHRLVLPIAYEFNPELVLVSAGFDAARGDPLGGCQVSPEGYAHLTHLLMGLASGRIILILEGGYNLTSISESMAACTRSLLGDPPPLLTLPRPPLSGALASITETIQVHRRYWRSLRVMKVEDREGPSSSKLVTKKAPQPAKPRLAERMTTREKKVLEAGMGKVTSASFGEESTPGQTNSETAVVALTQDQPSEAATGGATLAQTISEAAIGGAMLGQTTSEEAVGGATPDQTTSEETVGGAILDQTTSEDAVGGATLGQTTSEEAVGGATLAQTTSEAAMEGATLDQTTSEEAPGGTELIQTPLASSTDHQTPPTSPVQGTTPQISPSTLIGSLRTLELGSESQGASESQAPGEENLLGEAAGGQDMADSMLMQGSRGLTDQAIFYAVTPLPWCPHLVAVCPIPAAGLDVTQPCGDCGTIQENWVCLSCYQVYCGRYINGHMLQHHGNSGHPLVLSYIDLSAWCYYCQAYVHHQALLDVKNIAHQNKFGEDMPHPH
Kind of assay: Inhibition of recombinant human GST-His-tagged HDAC6 at 0.1 to 1 uM using fluorogenic HDAC substrate incubated for 30 mins by microplate reader assay.

Assay [4] has as its target Histone deacetylase 4 (Homo sapiens) (UniProt P56524). As to the kind of experiment: Inhibition of recombinant human GST-His-tagged HDAC4 at 0.1 to 1 uM using fluorogenic HDAC substrate incubated for 30 mins by microplate reader assay.
Assay [5] has as its target Histone deacetylase 5 (Homo sapiens) (UniProt Q9UQL6). Kind of assay: Inhibition of recombinant human GST-His-tagged HDAC5 at 0.1 to 1 uM using fluorogenic HDAC substrate incubated for 30 mins by microplate reader assay.
Assay [6] deals with Histone deacetylase 1 (Homo sapiens) (UniProt Q13547). As to the kind of experiment: Inhibition of HDAC1 in human HeLa nuclear extract at 0.1 to 1 uM using HDAC substrate incubated for 30 mins by microplate reader assay. In kind it is cell-free.
The target of assay [7] is T2, Histone deacetylase 8 (Homo sapiens) (UniProt Q9BY41).
T2 sequence (whole entry): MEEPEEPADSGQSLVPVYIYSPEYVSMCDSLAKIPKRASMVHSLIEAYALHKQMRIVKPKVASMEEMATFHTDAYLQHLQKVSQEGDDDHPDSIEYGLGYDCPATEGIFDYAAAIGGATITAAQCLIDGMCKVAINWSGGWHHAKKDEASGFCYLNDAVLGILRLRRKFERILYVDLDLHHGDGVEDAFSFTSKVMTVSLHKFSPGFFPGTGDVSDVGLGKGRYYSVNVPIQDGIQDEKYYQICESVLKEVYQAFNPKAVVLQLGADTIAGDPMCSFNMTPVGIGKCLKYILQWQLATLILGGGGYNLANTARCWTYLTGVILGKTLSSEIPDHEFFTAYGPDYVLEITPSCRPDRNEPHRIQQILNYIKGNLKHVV
As to the kind of experiment: Inhibition of recombinant human GST-His-tagged HDAC8 at 1 uM using fluorogenic HDAC substrate incubated for 30 mins by microplate reader assay relative to control.

Assay [8] deals with T3, Histone deacetylase 7 (Homo sapiens) (UniProt Q8WUI4).
T3 sequence (whole entry): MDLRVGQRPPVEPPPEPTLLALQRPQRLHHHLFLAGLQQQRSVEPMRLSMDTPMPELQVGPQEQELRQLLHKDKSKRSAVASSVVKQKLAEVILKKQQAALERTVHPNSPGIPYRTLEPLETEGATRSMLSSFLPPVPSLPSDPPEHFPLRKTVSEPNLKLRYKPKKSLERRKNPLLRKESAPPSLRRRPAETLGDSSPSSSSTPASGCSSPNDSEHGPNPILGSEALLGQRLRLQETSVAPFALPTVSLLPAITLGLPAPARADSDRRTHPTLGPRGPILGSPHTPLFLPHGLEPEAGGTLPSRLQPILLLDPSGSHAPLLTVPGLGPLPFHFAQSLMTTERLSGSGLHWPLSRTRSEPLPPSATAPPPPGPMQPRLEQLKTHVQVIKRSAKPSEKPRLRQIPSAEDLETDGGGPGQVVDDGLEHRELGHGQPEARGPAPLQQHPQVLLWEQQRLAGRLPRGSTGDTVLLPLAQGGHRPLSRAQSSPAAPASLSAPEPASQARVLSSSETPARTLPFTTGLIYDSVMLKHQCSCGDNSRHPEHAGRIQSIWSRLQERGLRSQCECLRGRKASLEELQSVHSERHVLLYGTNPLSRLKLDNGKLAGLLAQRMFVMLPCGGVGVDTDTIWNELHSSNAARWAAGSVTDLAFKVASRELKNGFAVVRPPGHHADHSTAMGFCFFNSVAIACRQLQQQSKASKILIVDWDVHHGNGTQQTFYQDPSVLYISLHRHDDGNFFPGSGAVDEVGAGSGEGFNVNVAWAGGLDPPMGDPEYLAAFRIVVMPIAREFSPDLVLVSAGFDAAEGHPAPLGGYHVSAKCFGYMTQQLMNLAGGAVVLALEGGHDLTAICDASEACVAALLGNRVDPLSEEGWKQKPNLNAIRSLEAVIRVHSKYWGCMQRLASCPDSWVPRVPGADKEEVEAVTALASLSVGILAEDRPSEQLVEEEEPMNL
As to the kind of experiment: Inhibition of recombinant human GST-His-tagged HDAC7 at 1 uM using fluorogenic HDAC substrate incubated for 30 mins by microplate reader assay relative to control.

The source made the active and inactive calls. No cut-off for these calls is given here.

Histone deacetylase 5 (Homo sapiens), sequence (Q9UQL6 whole entry): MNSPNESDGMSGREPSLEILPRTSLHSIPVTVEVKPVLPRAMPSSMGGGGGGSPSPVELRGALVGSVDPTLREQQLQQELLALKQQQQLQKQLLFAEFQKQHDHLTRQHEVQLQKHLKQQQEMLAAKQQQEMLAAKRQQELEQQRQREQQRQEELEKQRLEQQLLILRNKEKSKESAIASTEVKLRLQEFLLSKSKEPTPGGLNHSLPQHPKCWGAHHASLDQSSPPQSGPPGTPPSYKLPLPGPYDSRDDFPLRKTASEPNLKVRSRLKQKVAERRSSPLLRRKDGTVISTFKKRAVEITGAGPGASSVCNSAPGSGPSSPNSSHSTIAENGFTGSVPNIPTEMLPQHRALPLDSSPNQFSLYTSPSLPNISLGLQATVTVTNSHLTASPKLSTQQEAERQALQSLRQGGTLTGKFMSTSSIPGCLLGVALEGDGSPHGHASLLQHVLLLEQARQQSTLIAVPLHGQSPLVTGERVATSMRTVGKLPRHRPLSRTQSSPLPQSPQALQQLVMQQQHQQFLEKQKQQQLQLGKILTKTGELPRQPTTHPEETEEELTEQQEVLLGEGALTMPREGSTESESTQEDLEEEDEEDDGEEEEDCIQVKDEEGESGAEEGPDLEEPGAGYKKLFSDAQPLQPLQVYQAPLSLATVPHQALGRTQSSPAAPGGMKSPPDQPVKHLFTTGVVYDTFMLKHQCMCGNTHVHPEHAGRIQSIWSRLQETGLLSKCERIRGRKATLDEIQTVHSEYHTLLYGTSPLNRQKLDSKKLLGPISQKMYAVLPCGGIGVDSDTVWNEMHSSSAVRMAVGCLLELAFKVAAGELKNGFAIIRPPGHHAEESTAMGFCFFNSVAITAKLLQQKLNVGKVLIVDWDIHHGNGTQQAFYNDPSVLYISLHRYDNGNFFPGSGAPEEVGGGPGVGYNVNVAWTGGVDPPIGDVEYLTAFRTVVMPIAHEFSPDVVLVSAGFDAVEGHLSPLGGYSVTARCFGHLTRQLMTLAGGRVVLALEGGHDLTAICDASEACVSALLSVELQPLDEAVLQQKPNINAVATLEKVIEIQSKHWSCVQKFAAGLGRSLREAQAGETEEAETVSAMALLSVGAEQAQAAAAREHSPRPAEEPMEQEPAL
Histone deacetylase 4 (Homo sapiens), sequence (P56524 whole entry): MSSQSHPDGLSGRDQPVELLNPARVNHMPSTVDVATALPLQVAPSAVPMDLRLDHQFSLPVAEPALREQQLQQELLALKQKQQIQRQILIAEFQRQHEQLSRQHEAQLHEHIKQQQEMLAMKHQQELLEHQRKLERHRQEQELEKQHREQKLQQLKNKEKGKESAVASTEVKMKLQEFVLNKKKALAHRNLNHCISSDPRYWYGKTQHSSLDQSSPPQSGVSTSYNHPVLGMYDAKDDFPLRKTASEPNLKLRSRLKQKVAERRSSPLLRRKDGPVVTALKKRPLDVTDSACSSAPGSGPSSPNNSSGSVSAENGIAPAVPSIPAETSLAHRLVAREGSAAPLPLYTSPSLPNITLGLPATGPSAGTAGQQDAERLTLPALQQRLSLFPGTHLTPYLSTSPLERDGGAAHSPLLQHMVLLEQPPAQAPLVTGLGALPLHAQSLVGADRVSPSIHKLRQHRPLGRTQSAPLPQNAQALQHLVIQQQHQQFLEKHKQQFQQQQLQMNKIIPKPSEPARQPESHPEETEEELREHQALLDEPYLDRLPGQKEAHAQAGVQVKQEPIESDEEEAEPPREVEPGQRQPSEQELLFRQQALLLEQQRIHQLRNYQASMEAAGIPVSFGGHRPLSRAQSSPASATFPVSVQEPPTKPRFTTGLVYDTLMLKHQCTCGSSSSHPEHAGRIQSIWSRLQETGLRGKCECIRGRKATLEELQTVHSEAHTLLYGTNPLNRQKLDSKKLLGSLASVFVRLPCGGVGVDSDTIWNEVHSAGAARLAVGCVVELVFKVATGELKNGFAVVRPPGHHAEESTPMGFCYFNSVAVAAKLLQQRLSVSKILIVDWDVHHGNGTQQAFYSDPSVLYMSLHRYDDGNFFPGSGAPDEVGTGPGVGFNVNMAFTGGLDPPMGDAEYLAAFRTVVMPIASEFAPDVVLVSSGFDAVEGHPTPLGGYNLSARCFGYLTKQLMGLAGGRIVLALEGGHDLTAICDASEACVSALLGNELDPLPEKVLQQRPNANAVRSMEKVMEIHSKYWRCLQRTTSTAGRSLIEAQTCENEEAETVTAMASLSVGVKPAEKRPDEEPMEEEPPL
Histone deacetylase 1 (Homo sapiens), sequence (Q13547 whole entry): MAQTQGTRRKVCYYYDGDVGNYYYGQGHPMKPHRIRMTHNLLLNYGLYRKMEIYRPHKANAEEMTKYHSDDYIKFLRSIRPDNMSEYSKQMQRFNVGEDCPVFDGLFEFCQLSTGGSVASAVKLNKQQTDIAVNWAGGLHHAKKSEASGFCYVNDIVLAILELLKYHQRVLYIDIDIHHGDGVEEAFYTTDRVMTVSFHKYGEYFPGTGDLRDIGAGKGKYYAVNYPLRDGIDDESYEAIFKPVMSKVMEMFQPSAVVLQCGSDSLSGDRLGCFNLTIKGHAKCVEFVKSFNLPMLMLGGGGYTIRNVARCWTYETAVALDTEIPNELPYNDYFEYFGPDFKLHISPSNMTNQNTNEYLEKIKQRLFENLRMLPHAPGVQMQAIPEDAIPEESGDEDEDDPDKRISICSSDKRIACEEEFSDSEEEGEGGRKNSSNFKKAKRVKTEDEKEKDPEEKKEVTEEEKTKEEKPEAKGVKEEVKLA
Histone deacetylase 2 (Homo sapiens), sequence (Q92769 whole entry): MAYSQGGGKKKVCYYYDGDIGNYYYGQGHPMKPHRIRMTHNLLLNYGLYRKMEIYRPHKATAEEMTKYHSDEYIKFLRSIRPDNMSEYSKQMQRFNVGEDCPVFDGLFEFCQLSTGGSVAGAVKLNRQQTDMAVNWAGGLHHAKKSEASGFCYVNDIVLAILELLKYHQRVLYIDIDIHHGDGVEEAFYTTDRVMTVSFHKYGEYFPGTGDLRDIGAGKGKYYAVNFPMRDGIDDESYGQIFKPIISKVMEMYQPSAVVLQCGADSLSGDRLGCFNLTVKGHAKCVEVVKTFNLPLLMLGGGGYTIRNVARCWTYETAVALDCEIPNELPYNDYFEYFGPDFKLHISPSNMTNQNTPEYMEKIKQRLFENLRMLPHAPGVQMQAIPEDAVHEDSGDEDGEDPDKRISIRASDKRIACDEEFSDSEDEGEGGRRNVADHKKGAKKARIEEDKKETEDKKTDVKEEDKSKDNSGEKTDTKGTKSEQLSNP
Histone deacetylase 3 (Homo sapiens), sequence (O15379 whole entry): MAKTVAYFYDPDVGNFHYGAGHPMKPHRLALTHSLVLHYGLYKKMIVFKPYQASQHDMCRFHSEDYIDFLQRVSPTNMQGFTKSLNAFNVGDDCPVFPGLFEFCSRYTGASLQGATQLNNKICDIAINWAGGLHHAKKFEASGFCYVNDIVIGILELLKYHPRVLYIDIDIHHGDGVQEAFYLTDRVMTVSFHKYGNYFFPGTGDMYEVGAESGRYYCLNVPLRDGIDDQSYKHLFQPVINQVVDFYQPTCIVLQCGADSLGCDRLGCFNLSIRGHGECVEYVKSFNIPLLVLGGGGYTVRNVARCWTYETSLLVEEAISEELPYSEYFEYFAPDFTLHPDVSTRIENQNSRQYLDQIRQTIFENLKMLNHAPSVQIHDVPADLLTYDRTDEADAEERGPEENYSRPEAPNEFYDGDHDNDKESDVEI

`CCOC(=O)C1=CN(Cc2ccc(C(=O)O)cc2)S(=O)(=O)NC1c1ccc(Cl)cc1Cl` (stereo not given): in the assay listed under Homo sapiens, the outcome was Active.

The term inhibition denotes the drop in the measured response relative to a control, in per cent. On to `CCOC(=O)C1=CNS(=O)(=O)N(Cc2ccc(C(=O)O)cc2)C1c1ccc(Cl)cc1Cl` (stereo not given), for which the inhibition result in assay [1], in assay [2], in assay [3], in [4], in assay [5] and in assay [6] was “inactive” in each case. In the assay filed under Homo sapiens, the outcome was Active. Moreover, the inhibition in assay [7] lay in the range of 35 to 60%.

On to `O=C(O)CCCN1C=C(C(=O)O)C(c2ccc(Cl)cc2Cl)NS1(=O)=O` (stereo not given), for which, in the assay listed under Homo sapiens, the result was Active.

`CCOC(=O)C1=CN(CCCC(=O)OC)S(=O)(=O)NC1c1ccc(Cl)cc1Cl` (stereo not given): the outcome in the assay filed under Homo sapiens was Active.

On to `CCOC(=O)C1=CN(C(=O)OC(C)(C)C)S(=O)(=O)N(Cc2ccc(C(=O)OC(C)(C)C)cc2)C1c1ccc(Cl)cc1Cl` (stereo not given), for which the outcome in the assay filed under Homo sapiens was Active.

For the compound `COC(=O)CCCN1C=C(C(=O)O)C(c2ccc(Cl)cc2Cl)NS1(=O)=O` (stereo not given), the inhibition result in assay [1], in assay [2], in assay [3], in assay [4], in [5] and in [6] was “inactive” throughout. The result in the assay listed under Homo sapiens was Active. Further, the inhibition in [7] fell in the range of 35 to 60%.

On to `CCOC(=O)C1=CN(Cc2ccc(C(=O)NO)cc2)S(=O)(=O)NC1c1ccc(Cl)cc1Cl` (stereo not given), for which the inhibition result in [1], in [2], in [3], in [4], in assay [5] and in assay [6] was “inactive” each time. In addition, the outcome in the assay listed under Homo sapiens was Active. Also, the inhibition in assay [8] was 40%; in assay [7], 35 to 60%.

For the compound `CC1=C(C(=O)OCc2ccccc2)C(c2ccc(Cl)cc2Cl)NC(=O)N1CCCC(=O)O` (stereo not given), the outcome in the assay listed under Homo sapiens was Active.

With `CCOC(=O)C1=CN(CCCC(=O)NO)S(=O)(=O)NC1c1ccc(Cl)cc1Cl` (stereo not given), the inhibition entry in [1], in [2], in assay [3], in assay [4], in assay [5] and in assay [6] was “inactive” in each case. The outcome in the assay filed under Homo sapiens was Active. In addition, the inhibition in [7] is 35 to 60%.

Take `COC(=O)CCCN1C=C(C(=O)OCc2ccccc2)C(c2ccc(Cl)cc2Cl)NS1(=O)=O` (stereo not given): the outcome in the assay listed under Homo sapiens was Active.

`CCOC(=O)C1=CN(Cc2ccc(CO)cc2)S(=O)(=O)NC1c1ccc(Cl)cc1Cl` (stereo not given): the outcome in the assay listed under Homo sapiens was Active.

These data come from ChEMBL document CHEMBL4613316, “Synthesis and Selective Functionalization of Thiadiazine 1,1-Dioxides with Efficacy in a Model of Huntington's Disease” (ACS Med Chem Lett, 2020).
